According to ChEMBL document CHEMBL3351723, “New derivatives of lupane triterpenoids disturb breast cancer mitochondria and induce cell death” (Bioorg Med Chem, 2014):
Active and inactive are the calls of the source. The calls are words filed in the database; no cut-off is given here.

What was measured:
Liver microsome [1] = test: Induction of mitochondrial function disruption in Wistar Han rat liver mitochondria energized with succinate assessed as State-4 level per mg of protein measured at 0.333 ug/mg of protein (reference value: 33.5 +/- 7.5 nmol/mg protein/min); assay type: functional
[2] = Cell cycle arrest against human Hs578T cells assessed as increase in cells at G0/G1 phase at 0.5 ug/ml after 24 to 48 hrs by propidium iodide staining based flow cytometry; assay type: functional; conditions: Hs-578T
Summary of the method: (§1)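 Log-phase Hs578T cells exposed 24 and 48 h to 0.5 μg/ml. Adherent plus floating cells fixed in cold 70% ethanol, kept overnight at -20°C, washed into PBS-T (132 mM NaCl, 4 mM KCl, 1.2 mM NaH2PO4, 0.1% Tween). Treated with 20 μg/ml RNase for 45 min at 37°C, then propidium iodide for 30 min at 37°C. Phase percentages read by flow cytometry. Mean ± SEM, 5 experiments.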

Liver microsome [3] = test: Reduction in ADP-induced mitochondrial transmembrane electropotential in Wistar Han rat liver mitochondria energized with succinate at >0.7 ug/mg of protein; assay type: functional
Liver microsome [4] = test: Induction of mitochondrial function disruption in Wistar Han rat liver mitochondria energized with succinate assessed as State-4 level per mg of protein measured at 0.667 ug/mg of protein (reference value: 33.5 +/- 7.5 nmol/mg protein/min); assay type: functional
Liver microsome [5] = test: Induction of mitochondrial function disruption in Wistar Han rat liver mitochondria energized with succinate assessed as State-4 level per mg of protein measured at 0.067 ug/mg of protein (reference value: 33.5 +/- 7.5 nmol/mg protein/min); assay type: functional
[6] = Cell cycle arrest against human Hs578T cells assessed as decrease in cells at S phase at 0.5 ug/ml after 24 to 48 hrs by propidium iodide staining based flow cytometry; assay type: functional; conditions: Hs-578T; summary of the method: as §1
Liver microsome [7] = test: Induction of mitochondrial function disruption in Wistar Han rat liver mitochondria energized with succinate assessed as State-3 level per mg of protein measured at 0.133 ug/mg of protein (reference value: 130.8 +/- 24.1 nmol/mg protein/min); assay type: functional
Liver microsome [8] = test: Induction of mitochondrial function disruption in Wistar Han rat liver mitochondria energized with succinate assessed as adenosine diphosphate/O ratio measured at 1.333 ug/mg of protein (reference value: 2.3 +/- 0.2 no_unit); assay type: functional
Liver microsome [9] = test: Induction of mitochondrial function disruption in Wistar Han rat liver mitochondria energized with succinate assessed as adenosine diphosphate/O ratio measured at 0.133 ug/mg of protein (reference value: 2.3 +/- 0.2 no_unit); assay type: functional
[10] = Induction of apoptosis in human Hs578T cells assessed as distribution of mitochondrial polarization and morphology at 0.25 ug/ml after 6 hrs by confocal microscopy; assay type: functional, cell-based; conditions: Hs-578T
Summary of the method: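 Cells were seeded on glass coverslips and left to attach for 24 h. They were then exposed to vehicle or 0.25 μg/ml compound for 6 h. For the last 30 min they were loaded with 100 nM TMRM in saline buffer with 15 mM glucose, and the probe was kept present during imaging. Mitochondrial polarization and morphology were imaged by fluorescence microscopy, and the TMRM fluorescence standard deviation was quantified. Four independent preparations, mean ± SEM.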

Liver microsome [11] = test: Induction of mitochondrial function disruption in Wistar Han rat liver mitochondria energized with succinate assessed as State-4 level per mg of protein measured at 1.333 ug/mg of protein (reference value: 33.5 +/- 7.5 nmol/mg protein/min); assay type: functional
Hs-578T [12] = test: Cytotoxicity against human Hs578T cells at 0.125 to 2 ug/ml after 1 to 5 days by sulforhodamine B assay in presence of taxol; assay type: functional, cell-based
Liver microsome [13] = test: Induction of mitochondrial function disruption in Wistar Han rat liver mitochondria energized with succinate assessed as State-3 level per mg of protein measured at 1.333 ug/mg of protein (reference value: 130.8 +/- 24.1 nmol/mg protein/min); assay type: functional
MCF7 = test: Cytotoxicity against human MCF7 cells at 0.125 to 2 ug/ml after 1 to 5 days by sulforhodamine B assay in presence of taxol; assay type: functional, cell-based
MDA-MB-231 = test: Cytotoxicity against human MDA-MB-231 cells at 0.125 to 2 ug/ml after 1 to 5 days by sulforhodamine B assay in presence of taxol; assay type: functional, cell-based
BJ = test: Cytotoxicity against human BJ cells at 0.125 to 2 ug/ml after 1 to 5 days by sulforhodamine B assay; assay type: cell-based
Summary of the method: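 Non-tumor cells seeded at 2×10^4 cells/ml and treated 24 h after seeding, in high-glucose DMEM with pyruvate, 10% FBS and penicillin-streptomycin, 37°C, 5% CO2. Compound exposure 0.125–2 μg/ml for 1, 3 and 5 days, with vehicle controls. Cells fixed and stained with sulforhodamine B for total cell mass. Data given as % of untreated control at each time point; five independent experiments.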

Liver microsome [14] = test: Induction of mitochondrial function disruption in Wistar Han rat liver mitochondria energized with succinate assessed as respiratory control ratio measured at 0.667 ug/mg of protein (reference value: 4.1 +/- 0.5 no_unit); assay type: functional
[15] = Induction of mitochondrial function disruption in Wistar Han rat liver mitochondria energized with succinate assessed as adenosine diphosphate/O ratio measured at 0.667 ug/mg of protein (reference value: 2.3 +/- 0.2 no_unit); assay type: functional
Liver microsome [16] = test: Effect on mitochondrial transmembrane potential in Wistar Han rat liver mitochondria energized with succinate assessed as time duration of lag phase at 0.667 ug/mg of protein (reference value: 82.8 +/- 23.5 sec); assay type: functional
Summary of the method: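 Isolated male Wistar rat liver mitochondria (1.5 mg protein) in 125 mM sucrose, 65 mM KCl, 5 mM KH2PO4, 2.5 mM MgCl2, 5 mM HEPES pH 7.4, 30°C, with 3 μM TPP+. Compound added for 1 min, then 10 mM succinate plus 3 μM rotenone. State 3 started with ADP (83.3 nmol/mg protein). ΔΨ read with a TPP+-selective electrode and calculated by the Kamo equation without binding correction.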

Hs-578T [17] = test: Induction of apoptosis in human Hs578T cells assessed as increase in caspase 3 like activity at 1 ug/ml after 24 hrs; assay type: functional, cell-based
Hs-578T [18] = test: Cytotoxicity against human Hs578T cells at 0.125 to 2 ug/ml after 1 to 5 days by sulforhodamine B assay; assay type: functional, cell-based
Summary of the method: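 Sulforhodamine B growth assay in high-glucose DMEM with 10% FBS. Cancer cells seeded at 1×10^4 cells/ml; compound (0.125–2 μg/ml) added 24 h after seeding and left for 1, 3 or 5 days. Cells fixed, total mass stained. Expressed as % of untreated cells at the same time point. Mean ± SEM, five independent experiments.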

Hs-578T [19] = test: Induction of apoptosis in human Hs578T cells assessed as increase in caspase 9 like activity at 1 ug/ml after 24 hrs; assay type: functional, cell-based
Summary of the method: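 HS578T cells were treated 24 h at 1 μg/ml. Attached and floating cells were lysed in HEPES pH 7.4/CHAPS/DTT buffer. Extract protein was incubated 2 h at 37°C with […] Ac-DEVD-pNA (caspase-3) or Ac-LEHD-pNA (caspase-9). Released p-nitroanilide was read at endpoint against a pNA calibration. Six experiments, mean ± SEM.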

SMILES | Activity (Liver microsome [1]) [nmol/min] | Activity [2] | inhibition (Liver microsome [3]) | Activity (Liver microsome [4]) [nmol/min] | Activity (Liver microsome [5]) [nmol/min] | inhibition [6] | Activity (Liver microsome [7]) [nmol/min] | Ratio (Liver microsome [8]) | Ratio (Liver microsome [9]) | Activity [10] | Activity (Liver microsome [11]) [nmol/min] | inhibition (Hs-578T [12]) | Activity (Liver microsome [13]) [nmol/min] | inhibition (MCF7) | inhibition (MDA-MB-231) | Activity (BJ) | Ratio (Liver microsome [14]) | Ratio [15] | Activity (Hs-578T [17]) | Activity (Hs-578T [19]) | further results
C=C(C)[C@@H]1CC[C@]2(COC(=O)C[n+]3ccc(N(C)C)cc3)CC[C@]3(C)[C@H](CC[C@@H]4[C@@]5(C)CC[C@H](OC(=O)C[n+]6ccc(N(C)C)cc6)C(C)(C)[C@@H]5CC[C@]43C)[C@@H]12.[Cl-].[Cl-] | 34.8 | Active | Active | 34.5 | 24.5 | Active | 130 | 2.3 | 2.4 | Active | 34.8 | Active | 131 | Active | Active | Non-toxic | 4.4 | 2.2 | Active |  | TIME (Liver microsome [16]): 0.026 h
C=C(C)[C@@H]1CC[C@]2(COC(=O)CC[n+]3ccc(N(C)C)cc3)CC[C@]3(C)[C@H](CC[C@@H]4[C@@]5(C)CC[C@H](OC(=O)CC[n+]6ccc(N(C)C)cc6)C(C)(C)[C@@H]5CC[C@]43C)[C@@H]12.[Cl-].[Cl-] | 29.1 | Active |  | 25.7 | 29.4 | Active | 111 | 1.8 | 1.7 |  | 25.7 |  | 112 |  |  | Toxic | 4.6 | 1.6 | Active | Active | inhibition (Hs-578T [18]): Active
C=C(C)[C@@H]1CC[C@]2(COC(=O)C(CC)[n+]3ccc(N(C)C)cc3)CC[C@]3(C)[C@H](CC[C@@H]4[C@@]5(C)CC[C@H](OC(=O)C(CC)[n+]6ccc(N(C)C)cc6)C(C)(C)[C@@H]5CC[C@]43C)[C@@H]12 (stereo partly specified) | 23.2 | Active |  | 23.2 | 24.1 | Active | 131 | 1.6 | 1.6 | Active | 21.5 |  | 119 |  |  |  | 3.1 | 1.6 | Active | Active | 
C=C(C)[C@@H]1CC[C@]2(COC(=O)C[N+](C)(C)C(C)C)CC[C@]3(C)[C@H](CC[C@@H]4[C@@]5(C)CC[C@H](OC(=O)C[N+](C)(C)C(C)C)C(C)(C)[C@@H]5CC[C@]43C)[C@@H]12.[Cl-].[Cl-] | 27.2 | Active | Active | 28.8 | 27.5 | Active | 121 | 2.9 | 3.1 | Active | 28.7 | Active | 107 | Active | Active |  | 4.3 | 2.6 | Active | Active | inhibition (Hs-578T [18]): Active
